The term IC50 denotes the concentration that gives 50% inhibition.

Structures are written as SMILES. Converted amounts (≈) assume the structure as drawn.

One test has as its system ECV-304. Nature of the test: Half-maximal cytotoxic concentration of compound against endothelial cell line ECV304. It counts as functional, cell-based. The conditions noted are these: Homo sapiens. The gist of the method:
(§1)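 Cells (10⁴) exposed in triplicate wells to 0.5–10 µg/mL compound from DMSO stock (final DMSO <0.1%). Cells grown in DMEM with L-glutamine, 25 mM HEPES, 10% FBS and antibiotics at 37 °C, 5% CO2. MTT read-out after 120 h. IC50 is the mean of three experiments. Specificity ratio is IC50 in tumor cell divided by IC50 in ECV304.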

Test [1] is described as follows: Endothelial cell specificity of compound was determined as cytotoxicity on human tumor cell line A549 to that of endothelial cell. It counts as functional. The gist of the method:
as §1

The nature of test [2]: Endothelial cell specificity of compound was determined as cytotoxicity on human tumor cell line DU145 to that of endothelial cell. It counts as functional. Put shortly:
as §1

Test [3] in a line: Endothelial cell specificity of compound was determined as cytotoxicity on human tumor cell line L132 to that of endothelial cell. The test is classed as functional. The gist of the method: as §1
A short description of test [4]: Endothelial cell specificity of compound was determined as cytotoxicity on human tumor cell line PA-1 to that of endothelial cell. It counts as functional. Put shortly:
as §1

With `CC(C)[C@@H]1CC[C@]2(C(=O)O)CC[C@]3(C)C(CCC4[C@@]5(C)CC/C(=N\NC(=O)c6ccccc6)C(C)(C)C5CC[C@]43C)C12` (stereo not given in full), in the test on ECV-304, the IC50 is 0.39 µg/mL (≈ 0.678 µM). In addition, the ECS ratio in test [1] was 27.7; in test [2], 7.7; in test [3] it was 1; in test [4], 4.3.

In turn, `CC(C)[C@@H]1CC[C@]2(C(=O)O)CC[C@]3(C)C(CCC4[C@@]5(C)CC/C(=N\Nc6ccc(F)cc6)C(C)(C)C5CC[C@]43C)C12` (stereo not given in full) yielded an IC50 in the test with ECV-304 of 0.35 µg/mL (≈ 0.62 µM). Besides, the ECS ratio is on record as 20 in test [1], 3.7 in test [2], 11.1 in test [3] and 1.4 in test [4].

Take `C=C(C)[C@@H]1CC[C@]2(C(=O)O)CC[C@]3(C)[C@H](CC[C@@H]4[C@@]5(C)CCC(=O)C(C)(C)[C@@H]5CC[C@]43C)[C@@H]12` [BETUNOLIC ACID]: the midpoint of inhibition with ECV-304, the IC50, lay at 0.28 µg/mL (≈ 0.616 µM). Also, the ECS ratio in test [1] came out at 9.8; in test [2] it was 14.2; in test [3] it was 3.2; in test [4] it was 9.2.

`C=C(C)[C@@H]1CC[C@]2(C(=O)O)CC[C@]3(C)[C@H](CC[C@@H]4[C@@]5(C)CC[C@H](O)C(C)(C)[C@@H]5CC[C@]43C)[C@@H]12` [BETULINIC ACID] returned an IC50 in the test with ECV-304 of 1.26 µg/mL (≈ 2.76 µM). For the same compound, the ECS ratio in test [1] is reported as 1.1; in test [2], 2.2; in test [3], 1; in test [4], 3.2.

In the test on ECV-304, `CC(C)[C@@H]1CC[C@]2(C(=O)O)CC[C@]3(C)C(CCC4[C@@]5(C)CC/C(=N\Nc6c(Cl)cc(Cl)cc6Cl)C(C)(C)C5CC[C@]43C)C12` (stereo not given in full) came in with an IC50 of 0.21 µg/mL (≈ 0.323 µM). The ECS ratio in test [1] turned out to be 19; in test [2], 6.6; in test [3], 11.4; in test [4] it was 5.2.

For the compound `CC(C)[C@@H]1CC[C@]2(C(=O)O)CC[C@]3(C)C(CCC4[C@@]5(C)CC(Br)[C@H](O)C(C)(C)C5CC[C@]43C)C12` (stereo not given in full), in the test on ECV-304, the IC50 stood at 0.27 µg/mL (≈ 0.502 µM). Also, the ECS ratio in test [1] was found to be 11.5; in test [2], 7; in test [3], 3.1; in test [4], 7.4.
